Measurements as given in ChEMBL document CHEMBL3580530, “Allotides: Proline-Rich Cystine Knot α-Amylase Inhibitors from Allamanda cathartica” (J Nat Prod, 2015).
Activity calls are given as the source filed them. The calls are words filed in the database; no cut-off is given here. Where a SMILES comes first, the peptide text is derived from it. Bridges are numbered along the chain shown (N, C = ends).

Columns and labels:
[1] = Thermal stability assessed as compound hydrolysis using filly reduced form of compound in presence of chymotrypsin at 37 degC incubated for 4 hrs by UPLC and MS method; assay type: ADME; details: isolated protein
How it was run: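 Incubated with chymotrypsin at 37 °C for 4 h, then analysed by UPLC and MS.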

[2] = Thermal stability assessed as compound remaining at 100 degC incubated for 1 hr by UPLC and MS method; assay type: physicochemical; details: read-out: Stability
How it was run: (§1)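 Peptide heated at 100 °C for 1 h. Intact peptide monitored by UPLC and MS.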

[3] = target: T1, Pancreatic alpha-amylase (Sus scrofa) (UniProt P00690); assay: Inhibition of porcine pancreas alpha-amylase pre-incubated for 20 mins at 37 degC by bernfeld method
T1 sequence (whole entry): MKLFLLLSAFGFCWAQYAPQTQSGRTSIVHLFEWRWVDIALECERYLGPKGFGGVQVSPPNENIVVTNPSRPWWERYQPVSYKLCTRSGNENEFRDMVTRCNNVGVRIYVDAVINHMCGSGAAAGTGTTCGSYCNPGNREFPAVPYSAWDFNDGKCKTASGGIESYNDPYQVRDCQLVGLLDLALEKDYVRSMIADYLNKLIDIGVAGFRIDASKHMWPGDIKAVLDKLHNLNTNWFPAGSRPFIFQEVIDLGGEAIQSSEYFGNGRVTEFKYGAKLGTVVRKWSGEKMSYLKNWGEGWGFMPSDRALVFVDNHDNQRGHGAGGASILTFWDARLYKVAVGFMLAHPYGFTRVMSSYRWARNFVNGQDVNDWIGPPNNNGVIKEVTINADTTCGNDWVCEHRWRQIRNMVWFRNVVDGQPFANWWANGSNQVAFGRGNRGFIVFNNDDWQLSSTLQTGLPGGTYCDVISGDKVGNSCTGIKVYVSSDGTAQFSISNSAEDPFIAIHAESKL
How it was run: (§2)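 Bernfeld method. Peptide preincubated with α-amylase for 20 min at 37 °C. Hydrolysis started with 1% starch, run 5 min, then stopped with dinitrosalicylic acid color reagent. Absorbance read at 540 nm, with untreated enzyme set as 100%. Enzyme sources: T. molitor larval extract, human saliva, porcine pancreas, A. oryzae.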

[4] = Toxicity against human HuH7 cells assessed as effect on cell viability up to 100 uM by Presto blue reagent based assay; details: huh-7
Aspergillus oryzae = assay: Inhibition of Aspergillus oryzae alpha-amylase pre-incubated for 20 mins at 37 degC by bernfeld method; how it was run: as §2
Escherichia coli = assay: Antibacterial activity against Escherichia coli up to 100 uM by radial diffusion assay; assay type: functional, organism-based
How it was run: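 Radial diffusion assay against E. coli, peptide tested up to 100 μM. Positive control: D4R, a broad-spectrum antimicrobial peptide dendrimer made in-house.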

[5] = Toxicity against BHK cells assessed as effect on cell viability up to 100 uM by Presto blue reagent based assay; set-up: species or system Mesocricetus auratus; details: hamster
[6] = Thermal stability assessed as compound degradation at 100 degC incubated for 1 hr; assay type: physicochemical; how it was run: as §1
[7] = Toxicity against human O type erythrocytes cells assessed as induction of hemolysis up to 100 uM; assay type: cell-based; details: erythrocyte
How it was run: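 Hemolysis tested on human type O erythrocytes at up to 100 μM. Cliotide T4 used as the hemolytic positive control. Absorbance read on a microplate reader.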

[8] = Thermal stability assessed as compound degradation in presence of chymotrypsin at 37 degC incubated for 4 hrs; assay type: ADME; details: isolated protein
How it was run: (§3)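 Peptide incubated with chymotrypsin at 37 °C for 4 h. Intact peptide monitored by UPLC and MS.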

[9] = target: Alpha-amylase (Tenebrio molitor) (UniProt P56634); assay: (§4) Inhibition of Tenebrio molitor alpha-amylase pre-incubated for 20 mins at 37 degC by bernfeld method; how it was run: as §2
Sequence of Alpha-amylase (Tenebrio molitor) (P56634 whole entry): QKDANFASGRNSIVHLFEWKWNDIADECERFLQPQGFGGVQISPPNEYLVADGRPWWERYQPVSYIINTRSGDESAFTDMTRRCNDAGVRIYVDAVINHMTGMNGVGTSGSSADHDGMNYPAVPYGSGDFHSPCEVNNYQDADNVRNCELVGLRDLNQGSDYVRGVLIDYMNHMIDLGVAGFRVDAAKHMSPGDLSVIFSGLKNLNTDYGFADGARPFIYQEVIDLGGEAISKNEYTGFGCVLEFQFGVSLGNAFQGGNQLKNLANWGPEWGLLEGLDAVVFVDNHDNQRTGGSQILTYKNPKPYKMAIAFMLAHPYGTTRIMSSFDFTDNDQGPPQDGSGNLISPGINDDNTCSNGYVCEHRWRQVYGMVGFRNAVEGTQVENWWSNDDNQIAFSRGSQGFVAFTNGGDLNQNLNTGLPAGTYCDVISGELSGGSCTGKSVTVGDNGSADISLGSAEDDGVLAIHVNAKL

Alpha-amylase = Alpha-amylase (Tenebrio molitor, UniProt P56634); assay: as §4; how it was run: as §2
Sequence of Alpha-amylase (P56634 whole entry): as above

Vero = assay: Toxicity against African green monkey Vero cells assessed as effect on cell viability up to 100 uM by Presto blue reagent based assay; details: chlorocebus sabaeus
[10] = Thermal stability assessed as compound remaining in presence of chymotrypsin at 37 degC incubated for 4 hrs by UPLC and MS method; assay type: ADME; details: read-out: Stability; how it was run: as §3
[11] = target: T2, Alpha-amylase 1A (Homo sapiens) (UniProt P0DUB6); assay: Inhibition of alpha-amylase in human saliva pre-incubated for 20 mins at 37 degC by bernfeld method; how it was run: as §2
T2 sequence (whole entry): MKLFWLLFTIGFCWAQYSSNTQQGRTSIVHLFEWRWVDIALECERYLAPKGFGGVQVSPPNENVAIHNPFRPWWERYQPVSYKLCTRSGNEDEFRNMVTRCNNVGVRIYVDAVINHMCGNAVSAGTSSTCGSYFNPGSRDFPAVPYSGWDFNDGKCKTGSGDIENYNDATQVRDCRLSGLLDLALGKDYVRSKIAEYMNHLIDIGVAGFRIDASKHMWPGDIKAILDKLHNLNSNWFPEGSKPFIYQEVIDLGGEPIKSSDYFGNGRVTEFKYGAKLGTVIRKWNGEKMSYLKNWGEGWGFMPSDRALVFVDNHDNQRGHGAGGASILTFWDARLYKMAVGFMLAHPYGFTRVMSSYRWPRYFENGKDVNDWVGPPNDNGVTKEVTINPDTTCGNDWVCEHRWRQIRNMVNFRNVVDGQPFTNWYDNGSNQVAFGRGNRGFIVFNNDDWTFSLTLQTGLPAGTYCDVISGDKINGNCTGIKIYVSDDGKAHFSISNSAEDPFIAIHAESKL

SMILES	Stability [1]	remaining at 1 h [2]	inhibition [3]	Activity [4]	inhibition (Aspergillus oryzae)	Activity (Escherichia coli)	Activity [5]	Stability [6]	Activity [7]	Stability [8]	inhibition [9]	IC50 (Alpha-amylase)	Activity (Vero)	remaining at 4 h [10]	inhibition [11]
CC[C@H](C)[C@@H]1NC(=O)CNC(=O)[C@H](CC(=O)O)NC(=O)[C@@H]2CSSC[C@@H]3NC(=O)[C@H](CC(C)C)NC(=O)[C@H](Cc4c[nH]c5ccccc45)NC(=O)[C@@H]4CCCN4C(=O)[C@H](CC(=O)O)NC(=O)[C@H](CSSC[C@H](N)C(=O)N[C@@H]([C@@H](C)CC)C(=O)N[C@@H](C)C(=O)N[C@@H](Cc4cnc[nH]4)C(=O)N[C@@H](Cc4ccc(O)cc4)C(=O)NCC(=O)N[C@@H](CCCCN)C(=O)N2)NC(=O)[C@H](CSSC[C@@H](C(=O)N[C@@H](CC(C)C)C(=O)O)NC(=O)[C@H](Cc2ccccc2)NC(=O)CNC(=O)[C@H]([C@@H](C)CC)NC(=O)[C@H]([C@@H](C)CC)NC(=O)[C@@H]2CCCN2C(=O)[C@@H]2CCCN2C(=O)[C@H]([C@@H](C)O)NC3=O)NC(=O)[C@H](CCC(N)=O)NC(=O)[C@H](CC(N)=O)NC(=O)[C@H]([C@@H](C)CC)NC1=O (H-CIAHYGKCDGIINQCCDPWLCTPPIIGFCL-OH; disulfide 1-16, 8-21, 15-29)	Unstable	> 90%	inactive	Non-toxic	inactive	inactive	Non-toxic	Stable	Non-toxic	Stable	Dose-dependent effect	2600 nM	Non-toxic	> 90%	inactive
CC[C@H](C)[C@@H]1NC(=O)CNC(=O)CNC(=O)[C@H]([C@@H](C)CC)NC(=O)[C@H](C(C)C)NC(=O)[C@@H]2CCCN2C(=O)[C@H](CCC(N)=O)NC(=O)[C@H]([C@@H](C)O)NC(=O)[C@@H]2CSSC[C@@H]3NC(=O)[C@H](Cc4ccc(O)cc4)NC(=O)[C@H](CCC(=O)O)NC(=O)CNC(=O)[C@H](CCCCN)NC(=O)[C@H](CCC(N)=O)NC(=O)[C@H](C)NC(=O)[C@@H](N)CSSC[C@H](NC(=O)[C@H](CSSC[C@@H](C(=O)N[C@@H](C)C(=O)O)NC1=O)NC(=O)[C@H](CCC(N)=O)NC(=O)[C@H](CC(C)C)NC(=O)[C@H](Cc1ccc(O)cc1)NC(=O)[C@H](C(C)C)NC(=O)[C@H](CO)NC3=O)C(=O)N[C@@H](CC(=O)O)C(=O)N1CCC[C@H]1C(=O)N[C@@H](Cc1ccc(O)cc1)C(=O)N[C@@H](Cc1cnc[nH]1)C(=O)N2								Stable		Stable					
CC[C@H](C)[C@@H]1NC(=O)CNC(=O)CNC(=O)[C@H]([C@@H](C)CC)NC(=O)[C@H](C(C)C)NC(=O)[C@@H]2CCCN2C(=O)[C@H](CCC(N)=O)NC(=O)[C@H]([C@@H](C)O)NC(=O)[C@@H]2CSSC[C@@H]3NC(=O)[C@H](Cc4ccc(O)cc4)NC(=O)[C@H](CCC(=O)O)NC(=O)CNC(=O)[C@H](CCCCN)NC(=O)[C@H](CCC(N)=O)NC(=O)[C@H](C)NC(=O)[C@@H](N)CSSC[C@H](NC(=O)[C@H](CSSC[C@H](C(=O)N[C@@H](C)C(=O)O)NC1=O)NC(=O)[C@H](CCC(N)=O)NC(=O)[C@H](CC(C)C)NC(=O)[C@H](Cc1ccc(O)cc1)NC(=O)[C@H](C(C)C)NC(=O)[C@H](CO)NC3=O)C(=O)N[C@@H](CC(=O)O)C(=O)N1CCC[C@H]1C(=O)N[C@@H](Cc1ccc(O)cc1)C(=O)N[C@@H](Cc1cnc[nH]1)C(=O)N2			inactive		inactive						inactive				inactive
